{"data": "Measurements collected from several papers", "SETD7": "Histone-lysine N-methyltransferase SETD7 (SETD7, Homo sapiens, UniProt Q8WTS6)", "ADRB2": "Beta-2 adrenergic receptor (ADRB2, Homo sapiens, UniProt P07550)", "CSNK1A1": "Casein kinase I isoform alpha (CSNK1A1, Homo sapiens, UniProt P48729)", "SLC10A2": "Ileal sodium/bile acid cotransporter (SLC10A2, Homo sapiens, UniProt Q12908)", "HSD11B1": "11-beta-hydroxysteroid dehydrogenase 1 (HSD11B1, Homo sapiens, UniProt P28845)", "note": "Compare with care: the assays were run in different laboratories."}
{"target": "SETD7", "assay": "cell-free assay", "setting": "10 µM", "inhibition [%]": 0, "SMILES": "Cc1cc(O)c(C=O)c2c1C(=O)Oc1c(C)c(O)c3c(c1O2)C(O)OC3=O (centres unmarked)"}
{"target": "ADRB2", "assay": "cell-free assay", "setting": "10 µM", "inhibition [%]": -8.3, "SMILES": "COc1cc(NC(C)=O)c(Cl)cc1C(=O)Nc1nccs1"}
{"target": "SETD7", "assay": "cell-free assay", "setting": "10 µM", "inhibition [%]": 28, "SMILES": "O=C(Oc1cc(O)cc2c1C[C@@H](OC(=O)c1cc(O)c(O)c(O)c1)[C@@H](c1cc(O)c(O)c(O)c1)O2)c1cc(O)c(O)c(O)c1"}
{"target": "D(1B) dopamine receptor (DRD5, Homo sapiens, UniProt P21918)", "assay": "ligand displacement", "setting": "10 µM", "inhibition [%]": 48.7, "SMILES": "N#Cc1cc(Cn2c(N3CCCC3)nc3ccccc32)ccc1F"}
{"target": "SETD7", "assay": "cell-free assay", "setting": "10 µM", "inhibition [%]": 8, "SMILES": "O=C1c2c(O)cccc2Cc2cccc(O)c21"}
{"target": "Cyclin-dependent kinase-like 3 (CDKL3, Homo sapiens, UniProt Q8IVW4)", "assay": "enzyme activity, inhibitor", "setting": "1 µM", "inhibition [%]": 1, "SMILES": "CN1CC(Oc2cnc(C#N)cc2-c2ccn3nc(NC(=O)C4CC4)cc3c2)C1"}
{"target": "CSNK1A1", "assay": "target engagement in cells, inhibitor, chemoproteomics", "test system": "A-375", "setting": "5 µM", "inhibition [%]": -58.8, "SMILES": "CCN1CCN(Cc2ccc(NC(=O)c3ccc(C)c(/C=C/c4cnc5[nH]ccc5c4OC)c3)cc2C(F)(F)F)CC1"}
{"target": "SLC10A2", "assay": "transporter uptake, inhibitor, radiometric", "setting": "1 mM", "inhibition [%]": 25.3, "SMILES": "NS(=O)(=O)c1cc2c(cc1Cl)N=CNS2(=O)=O"}
{"target": "Galanin receptor type 2 (GALR2, Homo sapiens, UniProt O43603)", "assay": "ligand displacement, radioligand", "setting": "10 µM", "inhibition [%]": "< 10", "SMILES": "O=C1N=C(N2CCCCN2)S/C1=C\\c1ccc(F)cc1O"}
{"target": "HSD11B1", "assay": "enzyme activity, inhibitor", "setting": "20 µM, lysate", "inhibition [%]": "< 40", "SMILES": "C=C(CC)C(=O)c1ccc(OCC(=O)O)c(Cl)c1Cl"}
{"target": "Galanin receptor type 1 (GALR1, Homo sapiens, UniProt P47211)", "assay": "cell-free assay, radioligand", "setting": "10 µM", "inhibition [%]": 22, "SMILES": "C=C(C)C(=O)Nc1cc(C(=O)O)cc(C(=O)O)c1"}
{"target": "ADRB2", "assay": "cell-free assay", "setting": "10 µM", "inhibition [%]": 1.6, "SMILES": "O=C(c1ccc(Cl)cc1)N(Cc1ccccc1)C1CCCCC1"}
{"target": "SETD7", "assay": "cell-free assay", "setting": "10 µM", "inhibition [%]": 101, "SMILES": "Cc1cc(-c2ccc(/N=N/c3ccc4c(S(=O)(=O)O)cc(S(=O)(=O)O)c(N)c4c3O)c(C)c2)ccc1/N=N/c1ccc2c(S(=O)(=O)O)cc(S(=O)(=O)O)c(N)c2c1O"}
{"target": "HSD11B1", "assay": "enzyme activity, inhibitor", "setting": "20 µM, lysate", "inhibition [%]": "< 40", "SMILES": "CCCCc1oc2ccccc2c1C(=O)c1cc(I)c(OCCN(CC)CC)c(I)c1"}
{"target": "CSNK1A1", "assay": "enzyme activity, inhibitor, FRET", "setting": "10 µM", "inhibition [%]": 1, "SMILES": "CN(C)C1CCN(CC#Cc2nn(C3CCCC3)c3nc(NCc4ccccc4)ncc23)C1 (centres unmarked)"}
{"target": "SLC10A2", "assay": "transporter uptake, inhibitor, radiometric", "setting": "1 mM", "inhibition [%]": 95.5, "SMILES": "CCOC(=O)C1=C(COCCN)NC(C)=C(C(=O)OC)C1c1ccccc1Cl (centres unmarked)"}
{"target": "Cannabinoid receptor 2 (CNR2, Homo sapiens, UniProt P34972)", "assay": "ligand displacement", "setting": "1 µM", "inhibition [%]": 33.1, "SMILES": "COc1ccc(-n2nc(OCCCN3CCCCC3)ccc2=O)cc1"}
{"target": "SETD7", "assay": "cell-free assay", "setting": "10 µM", "inhibition [%]": 36, "SMILES": "O=C(O)c1cc(O)c2c(c1)[C@H]([C@H]1c3cc(C(=O)O)cc(O)c3C(=O)c3c(O[C@@H]4O[C@H](CO)[C@@H](O)[C@H](O)[C@H]4O)cccc31)c1cccc(O[C@@H]3O[C@H](CO)[C@@H](O)[C@H](O)[C@H]3O)c1C2=O"}
{"target": "G protein-coupled receptor kinase 5 (GRK5, Homo sapiens, UniProt P34947)", "assay": "enzyme activity, inhibitor", "setting": "0.3 µM", "inhibition [%]": -6, "SMILES": "Cc1ccc(Nc2nccc(N(C)c3ccc4c(C)n(C)nc4c3)n2)cc1S(N)(=O)=O"}
{"target": "SLC10A2", "assay": "transporter uptake, inhibitor, radiometric", "setting": "1 mM", "inhibition [%]": 57.9, "SMILES": "C=CCSCC1Nc2cc(Cl)c(S(N)(=O)=O)cc2S(=O)(=O)N1 (centres unmarked)"}
{"target": "Melanocortin receptor 5 (MC5R, Homo sapiens, UniProt P33032)", "assay": "ligand displacement, radioligand", "setting": "10 µM, 40 min", "inhibition [%]": 0, "SMILES": "CC(=O)N[C@H]1CSSC[C@@H](C(=O)N[C@H](Cc2c[nH]c3ccccc23)C(N)=O)NC(=O)[C@H](Cc2ccccc2)NC(=O)[C@H](CCCNC(=N)N)NC1=O"}
{"target": "SETD7", "assay": "cell-free assay", "setting": "10 µM", "inhibition [%]": 34, "SMILES": "C=CC1=C(C)c2cc3[nH]c(cc4nc(cc5[nH]c(cc1n2)c(C)c5CCC(=O)O)C(CCC(=O)O)=C4C)c(C)c3C=C"}
{"target": "SLC10A2", "assay": "transporter uptake, inhibitor, radiometric", "setting": "1 mM", "inhibition [%]": 38.6, "SMILES": "CC(CCc1ccccc1)NCC(O)c1ccc(O)c(C(N)=O)c1 (centres unmarked)"}
{"target": "SETD7", "assay": "enzyme activity, inhibitor", "setting": "1 µM", "inhibition [%]": 6, "SMILES": "CCN(c1cc(C#CCN2CCOCC2)cc(C(=O)NCc2c(C)cc(C)[nH]c2=O)c1C)[C@H]1CC[C@H](N(C)CCOC)CC1"}
{"target": "SLC10A2", "assay": "transporter uptake, inhibitor, radiometric", "setting": "1 mM", "inhibition [%]": "< 10", "SMILES": "C[C@@H](O)[C@H]1C(=O)N2C(C(=O)O)=C(S[C@@H]3CN[C@H](C(=O)N(C)C)C3)[C@H](C)[C@H]12"}
{"target": "SETD7", "assay": "cell-free assay", "setting": "10 µM", "inhibition [%]": -110, "SMILES": "CCCCC(CC)CNC(=N)NC(=N)NCCCCCCNC(=N)NC(=N)NCC(CC)CCCC (centres unmarked)"}
{"target": "SLC10A2", "assay": "transporter uptake, inhibitor, radiometric", "setting": "1 mM", "inhibition [%]": 25.8, "SMILES": "NS(=O)(=O)c1cc2c(cc1Cl)NCNS2(=O)=O"}
{"target": "72 kDa type IV collagenase (MMP2, Homo sapiens, UniProt P08253)", "assay": "enzyme activity, inhibitor", "setting": "50 µM", "inhibition [%]": 52, "SMILES": "CC(C)c1ncccc2nc(N)nc1-2"}
{"target": "SLC10A2", "assay": "transporter uptake, inhibitor, radiometric", "setting": "1 mM", "inhibition [%]": 78.1, "SMILES": "CCCCNc1cc(C(=O)O)cc(S(N)(=O)=O)c1Oc1ccccc1"}
{"target": "HSD11B1", "assay": "enzyme activity, inhibitor", "setting": "20 µM, lysate", "inhibition [%]": "< 40", "SMILES": "CN(CCOc1ccc(CC2SC(=O)NC2=O)cc1)c1ccccn1 (centres unmarked)"}
{"target": "SETD7", "assay": "cell-free assay", "setting": "10 µM", "inhibition [%]": 53, "SMILES": "O=C(O[C@@H]1Cc2c(O)cc(O)cc2O[C@@H]1c1cc(O)c(O)c(O)c1-c1c([C@H]2Oc3cc(O)cc(O)c3C[C@H]2O)cc(O)c(O)c1O)c1cc(O)c(O)c(O)c1"}
{"target": "SLC10A2", "assay": "transporter uptake, inhibitor, radiometric", "setting": "1 mM", "inhibition [%]": "< 10", "SMILES": "C[C@H]1C[C@@H]2[C@H]([C@@H](O)C[C@@]3(C)[C@H]2CC[C@]3(O)C(=O)CO)[C@@]2(C)C=CC(=O)C=C12"}
